In ChEMBL document CHEMBL2390837, “Synthesis, cytotoxic activity and DNA-interaction studies of novel anthraquinone-thiosemicarbazones with tautomerizable methylene group” (Eur J Med Chem, 2013):
pIC50: −log10 of the molar value. Calls of active or inactive are those of the source. The rule behind the calls is not given here.

Experiments:
MRC5 = assay: Cytotoxicity against human MRC5 cells after 72 hrs by MTT assay; assay type: cell-based; details: MRC5, 72 h
Procedure, shortened: (§1)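 Cells seeded in 96-well plates: HeLa 2000, MDA-MB-361 7000, MDA-MB-453 3000, K562, A549 and MRC-5 5000 per well. Compounds added at 5–100 μM (final), DMSO ≤0.5%, in RPMI-1640 with 10% FBS. Added after 24 h, except K562 at 2 h after seeding. Exposure 72 h, then MTT 4 h at 37 °C, SDS solubilization, A570 read. IC50 is the mean ± SD of three independent experiments.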

Escherichia coli [1] = assay: Induction of Escherichia coli XL1 blue pUC18 DNA cleavage assessed as conversion of supercoiled DNA to relaxed circular DNA at 1:2 compound to iron molar ratio after 90 mins by agarose gel electrophoresis in presence of Fe2+
Procedure, shortened: (§2)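 AQ-thiosemicarbazone (4 μL of 10 mM) preincubated 60 min at 37 °C in bicarbonate buffer with 2 μL of FeSO₄ or FeCl₃ (20 mM or 40 mM stock). pUC18 (2 μL) then added and incubated a further 90 min. Products run on 1% agarose in TAE at 80 V and stained with ethidium bromide (0.5 µg/mL).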

DNA = assay: Binding affinity to calf thymus DNA at 20 to 80 uM after 1.5 hrs by UV-vis spectrophotometric analysis; assay type: nucleic-acid assay; details: Bos taurus
Procedure, shortened: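 UV–Vis spectra (200–800 nm, 1 cm cells) of compound at 20, 40, 60 or 80 μM, with or without 0.12 mM CT-DNA. CT-DNA was dissolved in 10 mM Tris-HCl pH 7.9. Mixtures were in 40 mM bicarbonate buffer pH 8.4, incubated 1.5 h at 37 °C with occasional vortexing.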

HeLa [2] = assay: Induction of apoptosis in human HeLa cells at IC90 after 24 hrs by propidium iodide staining-based FACS flow cytometric analysis in presence of caspase-3 inhibitor Z-DEVD-FMK; assay type: functional, cell-based
HeLa [3] = assay: Cell cycle arrest in human HeLa cells assessed as accumulation at subG1 phase at 2 times IC50 after 24 hrs by propidium iodide staining-based FACS flow cytometric analysis (reference value: 9.10%); assay type: functional
HeLa [4] = assay: Induction of apoptosis in human HeLa cells at IC90 after 24 hrs by propidium iodide staining-based FACS flow cytometric analysis in presence of caspase-9 inhibitor Z-LEHD-FMK; assay type: functional, cell-based
HeLa [5] = assay: Cell cycle arrest in human HeLa cells assessed as accumulation at G2/M phase at IC50 after 24 hrs by propidium iodide staining-based FACS flow cytometric analysis (reference value: 21.66%); assay type: functional
HeLa [6] = assay: Cell cycle arrest in human HeLa cells assessed as accumulation at subG1 phase at IC50 after 24 hrs by propidium iodide staining-based FACS flow cytometric analysis (reference value: 9.10%); assay type: functional
HeLa [7] = assay: Cytotoxicity against human HeLa cells after 72 hrs by MTT assay; assay type: functional, cell-based; procedure, shortened: as §1
A549 = assay: Cytotoxicity against human A549 cells after 72 hrs by MTT assay; assay type: functional, cell-based; details: A549, 72 h; procedure, shortened: as §1
HeLa [8] = assay: Cell cycle arrest in human HeLa cells assessed as accumulation at G1 phase at 2 times IC50 after 24 hrs by propidium iodide staining-based FACS flow cytometric analysis (reference value: 51.97%); assay type: functional
K562 = assay: Cytotoxicity against human K562 cells after 72 hrs by MTT assay; assay type: functional, cell-based; details: K562, 72 h; procedure, shortened: as §1
[9] = system: Radical scavenging activity; assay: Antioxidant activity assessed as DPPH radical scavenging activity after 30 mins by spectrophotometric analysis; assay type: functional
Procedure, shortened: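 Test solutions at 8–1000 μM in methanol mixed 1:1 by volume with 200 μM DPPH in methanol, kept 30 min in the dark at room temperature. Absorbance read at 517 nm against blanks without DPPH. Percent scavenging = (A_DPPH − A_sample)/A_DPPH × 100. IC50 (concentration halving DPPH absorbance) read from a plot of % versus concentration. Ascorbic acid and BHT used as standards.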

HeLa [10] = assay: Cell cycle arrest in human HeLa cells assessed as accumulation at S phase at IC50 after 24 hrs by propidium iodide staining-based FACS flow cytometric analysis (reference value: 16.22%); assay type: functional
HeLa [11] = assay: Cell cycle arrest in human HeLa cells assessed as accumulation at S phase at 2 times IC50 after 24 hrs by propidium iodide staining-based FACS flow cytometric analysis (reference value: 16.22%); assay type: functional
MDA-MB-361 = assay: Cytotoxicity against human MDA-MB-361 cells after 72 hrs by MTT assay; assay type: functional, cell-based; details: MDA-MB-361, 72 h; procedure, shortened: as §1
Escherichia coli [12] = assay: Induction of Escherichia coli XL1 blue pUC18 DNA cleavage assessed as conversion of supercoiled DNA to relaxed circular DNA at 1:2 compound to iron molar ratio after 90 mins by agarose gel electrophoresis in presence of Fe3+; procedure, shortened: as §2
Escherichia coli [13] = assay: Induction of Escherichia coli XL1 blue pUC18 DNA cleavage assessed as conversion of supercoiled DNA to relaxed circular DNA at 2 mM after 90 mins by agarose gel electrophoresis
Procedure, shortened: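 Supercoiled pUC18 (262 ng, from E. coli XL1 blue) incubated with 2 mM compound in 20 μL of 40 mM bicarbonate buffer pH 8.4 at 37 °C for 90 min. Reaction stopped with loading buffer. Analyzed on 1% agarose in TAE pH 8.24 at 80 V and stained with ethidium bromide (0.5 µg/mL).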

Escherichia coli [14] = assay: Induction of Escherichia coli XL1 blue pUC18 DNA cleavage assessed as conversion of supercoiled DNA to relaxed circular DNA at 1:1 compound to iron molar ratio after 90 mins by agarose gel electrophoresis in presence of Fe3+; procedure, shortened: as §2
HeLa [15] = assay: Cell cycle arrest in human HeLa cells assessed as accumulation at G2/M phase at 2 times IC50 after 24 hrs by propidium iodide staining-based FACS flow cytometric analysis (reference value: 21.66%); assay type: functional
HeLa [16] = assay: Cell cycle arrest in human HeLa cells assessed as accumulation at subG1 phase after 24 hrs by propidium iodide staining-based FACS flow cytometric analysis; assay type: functional
HeLa [17] = assay: Cell cycle arrest in human HeLa cells assessed as accumulation at G1 phase at IC50 after 24 hrs by propidium iodide staining-based FACS flow cytometric analysis (reference value: 51.97%); assay type: functional
MDA-MB-453 = assay: Cytotoxicity against human MDA-MB-453 cells after 72 hrs by MTT assay; assay type: functional, cell-based; details: MDA-MB-453, 72 h; procedure, shortened: as §1
Escherichia coli [18] = assay: Induction of Escherichia coli XL1 blue pUC18 DNA cleavage assessed as conversion of supercoiled DNA to relaxed circular DNA at 1:1 compound to iron molar ratio after 90 mins by agarose gel electrophoresis in presence of Fe2+; procedure, shortened: as §2
HeLa [19] = assay: Induction of apoptosis in human HeLa cells at IC90 after 24 hrs by propidium iodide staining-based FACS flow cytometric analysis in presence of caspase-8 inhibitor Z-IETD-FMK; assay type: functional, cell-based

Activity (Escherichia coli [1]): Active
Activity (DNA): Active
pIC50 [9]: 4.58
Activity (Escherichia coli [12]): inactive
Activity (Escherichia coli [13]): inactive
Activity (Escherichia coli [14]): inactive
Activity (Escherichia coli [18]): inactive
SMILES: CCCCCCNC(=S)N/N=C(/CC(=O)c1cccc2c1C(=O)c1ccccc1C2=O)C(=O)OCC
pIC50 (MRC5): 4.38
Activity (HeLa [2]): Active
Activity (HeLa [3]): 37.32%
Activity (HeLa [4]): Active
Activity (HeLa [5]): 19.83%
Activity (HeLa [6]): 25.02%
pIC50 (HeLa [7]): 5.12
pIC50 (A549): 4.36
Activity (HeLa [8]): 36.66%
pIC50 (K562): 5.23
Activity (HeLa [10]): 14.62%
Activity (HeLa [11]): 17.17%
pIC50 (MDA-MB-361): 5.35
Activity (HeLa [15]): 3.84%
Activity (HeLa [16]): Dose-dependent effect
Activity (HeLa [17]): 37.89%
pIC50 (MDA-MB-453): 4.71
Activity (HeLa [19]): Active
